CCR6 antag – CCR6 (human) receptor antagonism | P51684 | CHO-K1 CCR6 PathHunter beta-arrestin, luminescence, CCL20-stimulated | inhibition, % at 20 µM | hit rate 0.49% among 340,000;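 active means compounds whose inhibition of the agonist-driven luminescence signal at 20 µM reaches about 50%, limit read from the data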;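 further: cells stimulated with CCL20 at 14 nM final; plate controls were DMSO with CCL20 for no effect and DMSO without agonist for full effect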
EBI2 antag – antagonists of human EBI2 receptor; AID 651636; hit rate 0.81% among 360,000; inhibition, % at 5 µM; P32249; EBI2 beta-arrestin recruitment, luminescence, 7a,25-OHC stimulated; in the data active means inhibition above about 38%;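 further: enzyme fragment complementation signal reports receptor beta-arrestin coupling in cells; 0% = agonist plus DMSO wells and 100% = wells without agonist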
APJ ag – agonists of human APJ apelin receptor | P35414 | CHO-K1 APJ PathHunter beta-arrestin, luminescence; 0% DMSO wells, 100% apelin | activation, % at 20 µM | hit rate 0.11% among 330,000;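 active means activation more than six SD over the plate average, tested at 20 µM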;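 further: 0% = DMSO alone and 100% = apelin-13 at 10 nM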
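Assay system: CHO-K1 cells stably expressing ProLink-tagged human APJ and arrestin–beta-gal acceptor. Compound dosing: 20 µM single point, 1% DMSO. Times: 16-18 h seeding, 90 min dark compound exposure, 60 min detection. Detection: beta-gal luminescence. Evaluation: APJ–arrestin association signal. Controls: negative DMSO alone, positive Apelin-13 at 10 nM.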
CXCR6 inh – blocks human CXCR6 beta-arrestin recruitment; O00574; inhibition, % at 20 µM; CHO-K1 PathHunter CXCR6 beta-arrestin, luminescence; hit rate 0.36% among 360,000; in the data active means inhibition above about 34%, passing the limit was not always enough;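 further: antagonist mode with CXCL16 agonist at 10 nM final; 0% = 10 nM CXCL16 with DMSO and 100% = unstimulated wells without agonist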
Target sequence (O00574 whole entry, looked up): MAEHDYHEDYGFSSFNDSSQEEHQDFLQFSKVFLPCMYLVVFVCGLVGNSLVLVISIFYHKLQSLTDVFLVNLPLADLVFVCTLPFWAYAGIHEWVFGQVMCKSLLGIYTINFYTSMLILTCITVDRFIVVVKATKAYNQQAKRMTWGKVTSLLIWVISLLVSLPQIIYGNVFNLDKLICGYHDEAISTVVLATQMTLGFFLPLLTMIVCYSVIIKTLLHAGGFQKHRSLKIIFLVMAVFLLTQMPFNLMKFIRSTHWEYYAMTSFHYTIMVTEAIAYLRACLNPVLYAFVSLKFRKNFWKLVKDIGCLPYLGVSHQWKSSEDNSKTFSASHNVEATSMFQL
HTR2A ag – mouse HTR2A agonism via beta-arrestin recruitment | CHO-K1 mHTR2A beta-arrestin complementation, luminescence; percent of 30 µM serotonin response | activation, % at 7.6 µM | hit rate 0.66% among 360,000 | AID 624169;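 active means activation above a run cutoff, the mean activation of all tested compounds plus 3 SD, cut at about 14% in these data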;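 further: 0% = plate median of compound wells and 100% = 30 µM serotonin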
APJ antag – APJ receptor antagonism; P35414; CHO-K1 APJ beta-arrestin complementation, luminescence; inhibition, % at 20 µM; hit rate 0.32% among 330,000;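 active means inhibition above about 40% at 20 µM, limit read from the data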;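 further: cells challenged with 10 nM apelin-13 agonist together with compound; plate controls were apelin-13 plus DMSO wells for no effect and DMSO wells lacking apelin-13 for full effect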
MOR ag counter – OPRM1 agonism in mouse HTR2A counterscreen; shares compounds with HTR2A ag; U2OS OPRM1 beta-arrestin PathHunter, luminescence; DMSO 0%, DAMGO 9.3 µM 100%; activation, % at 9.3 µM; hit rate 5.3% among 2,300; AID 624380;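 active means mean activation above the mean of DMSO-only wells plus 3 SD, cut at about 0.5% in these data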
HTR2A ag conf – confirmation of mouse HTR2A serotonin receptor agonists; CHO-K1 PathHunter beta-arrestin recruitment, luminescence; DMSO 0%, 30 µM serotonin 100%; shares compounds with HTR2A ag; activation, % at 7.6 µM; hit rate 19% among 2,300;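 active means mean activation across triplicates above the hit threshold derived in the original primary screen, cut at about 15% in these data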
The depositor's hits bear a star. Sampled rows, rich in hits. Any-hit rate of the full collection: about 2.1%.

How did O=C(O)c1ccc(-c2nc(-c3ccccc3Cl)cs2)cc1 do in these assays?
CCR6 antag: 9; EBI2 antag: -2; APJ ag: -1; CXCR6 inh: -2; HTR2A ag: -1; APJ antag: -1

How did COc1cc2c(cc1OC)CN(c1nc(CN3CCCC3)nc3sc(C)c(C)c13)CC2 do in these assays?
CCR6 antag: -28; EBI2 antag: -61; APJ ag: 2; CXCR6 inh: -5; HTR2A ag: 35*; APJ antag: -16; MOR ag counter: -1; HTR2A ag conf: 32*

What do the screens show for `COc1ccc(-c2c(C3=CCCCC3)oc3ccc(-c4ccc5c(c4)OCO5)cc23)cn1`?
CCR6 antag: 4; EBI2 antag: -1; APJ ag: 0; CXCR6 inh: -2; HTR2A ag: -2; APJ antag: -7

Results for COc1ccc(S(=O)(=O)NCC(c2cccnc2)N2CCN(Cc3ccccc3)CC2)cc1 (configuration not stated) ?
CCR6 antag: -1; EBI2 antag: -4; APJ ag: -5; CXCR6 inh: 9; HTR2A ag: -1; APJ antag: 3

Results for COc1cccc2sc(Nc3nnc(-c4ccc(F)cc4)o3)nc12 ?
CCR6 antag: -5; EBI2 antag: -6; APJ ag: -3; CXCR6 inh: -7; HTR2A ag: -1; APJ antag: 1

What do the screens show for `COc1ccc(C(=O)NCC(c2ccco2)N2CCOCC2)cc1` (configuration not stated)?
EBI2 antag: -7; CXCR6 inh: 5; HTR2A ag: 0

How did COc1ccc(CCNC(=O)C2CCN(C(=O)c3ccc(F)cc3)CC2)cc1 do in these assays?
CCR6 antag: 15; EBI2 antag: -4; APJ ag: -3; CXCR6 inh: -6; HTR2A ag: 1; APJ antag: 12

How did COc1cc(NC(=O)c2ccco2)c(OC)cc1NC(=O)Nc1ccc(Cl)cc1 do in these assays?
CCR6 antag: -33; EBI2 antag: 3; APJ ag: 10; CXCR6 inh: -2; HTR2A ag: 15*; APJ antag: -8; MOR ag counter: 0; HTR2A ag conf: -2

What do the screens show for `COc1ccc(C(=O)NNC2=CC(=O)CC(C)(C)C2)cc1`?
CCR6 antag: -1; EBI2 antag: 0; APJ ag: 0; CXCR6 inh: 0; HTR2A ag: 19*; APJ antag: -18; MOR ag counter: -1; HTR2A ag conf: 1

How did O=C(O)c1cnc2ccc(Cl)cc2n1 do in these assays?
EBI2 antag: -3; CXCR6 inh: -2; HTR2A ag: 0

What do the screens show for `Cc1cccc(C)c1NC(=O)C1(C)CN(S(C)(=O)=O)CC(=O)N1CCCN1CCOCC1` (configuration not stated)?
EBI2 antag: -3; HTR2A ag: 9

How did CC(C)(C)OC(=O)N[C@@H](Cc1ccccc1)c1nnc(S(=O)(=O)Cc2ccccc2)o1 do in these assays?
APJ ag: -8; APJ antag: 39

What do the screens show for `Cc1ccc(Oc2ccc(NS(=O)(=O)c3cccc(C(=O)O)c3)cc2)cc1`?
CCR6 antag: 9; EBI2 antag: -6; APJ ag: -5; CXCR6 inh: -1; HTR2A ag: 15*; APJ antag: 3; MOR ag counter: 0; HTR2A ag conf: -2

What do the screens show for `Cc1cc2c(=O)[nH]c(N)nc2[nH]1`?
EBI2 antag: -4; CXCR6 inh: -5; HTR2A ag: 16*; MOR ag counter: 0; HTR2A ag conf: 1

How did O=C(C1CCC(=O)N(C2CCCC2)C1)N1CCN(Cc2cccc(Cl)c2)CC1 (configuration not stated) do in these assays?
CCR6 antag: 4; EBI2 antag: -6; APJ ag: -11; CXCR6 inh: -3; HTR2A ag: 3; APJ antag: 2

Results for CC(=O)NC(c1ccccc1)c1nc(-c2cccnc2)cs1 (configuration not stated) ?
EBI2 antag: -7; CXCR6 inh: -1; HTR2A ag: 0

Results for CC1CCCCN1CCCNC(=O)c1ccc2nc(N3CCCCC3)sc2c1 (configuration not stated) ?
CCR6 antag: 9; EBI2 antag: -11; APJ ag: 2; CXCR6 inh: 0; HTR2A ag: 17*; APJ antag: -3; MOR ag counter: -1; HTR2A ag conf: -6

Results for Nc1cc(=O)[nH]c2nnc(SCC(=O)Nc3cccc4ccccc34)n12 ?
CCR6 antag: 14; EBI2 antag: -1; APJ ag: 1; CXCR6 inh: -3; HTR2A ag: 2; APJ antag: -32

Results for CCC1NC(=O)c2cc3ccccc3cc2-n2c1nc1ccc(F)cc1c2=O (configuration not stated) ?
EBI2 antag: 8; CXCR6 inh: -10; HTR2A ag: -5

What do the screens show for `CCOc1ccc(N2C(=O)CC(NCCc3c[nH]c4ccccc34)C2=O)cc1` (configuration not stated)?
CCR6 antag: -7; EBI2 antag: 14; APJ ag: -1; CXCR6 inh: 3; HTR2A ag: 19*; APJ antag: -17; MOR ag counter: 0; HTR2A ag conf: -2

How did O=C(O)c1ccc(-c2ccc(/C=N/Nc3ccc([N+](=O)[O-])cc3)o2)cc1 do in these assays?
CCR6 antag: 45; EBI2 antag: 17; APJ ag: -7; CXCR6 inh: 13; HTR2A ag: -1; APJ antag: 39

Results for CCN1/C(=C\C(=S)Nc2ccccc2)Sc2ccccc21 ?
CCR6 antag: 18; EBI2 antag: 11; APJ ag: -3; CXCR6 inh: 1; HTR2A ag: 4; APJ antag: 19

How did OC(c1cc(C(F)(F)F)nc2c(C(F)(F)F)cccc12)C1CCCCN1 (configuration not stated) do in these assays?
CCR6 antag: 0; EBI2 antag: -3; APJ ag: 13; CXCR6 inh: -13; HTR2A ag: 31*; APJ antag: -18; MOR ag counter: 1.3*; HTR2A ag conf: 14

How did CCOc1cc(N2CCOCC2)c(OCC)cc1NC(=O)CN1C(=O)NC(CC)(c2ccc(F)cc2)C1=O (configuration not stated) do in these assays?
CCR6 antag: -5; EBI2 antag: -2; CXCR6 inh: 1; HTR2A ag: 15*; MOR ag counter: -1; HTR2A ag conf: 1
